ChEMBL document CHEMBL1127460, “Cancer chemopreventive 3-substituted-4-oxoretinoic acids” (J Med Chem, 1994)

Experiments:
[1] = biological target: T1, Ornithine decarboxylase (Mus musculus) (UniProt P00860); assay: Inhibition of TPA-induced ODC activity as percentage of the average no. of papillomas / mouse in groups of control mice was determined using papilloma assay; assay type: functional; parameters: concentration or dose not given beside the values
T1 sequence (whole entry): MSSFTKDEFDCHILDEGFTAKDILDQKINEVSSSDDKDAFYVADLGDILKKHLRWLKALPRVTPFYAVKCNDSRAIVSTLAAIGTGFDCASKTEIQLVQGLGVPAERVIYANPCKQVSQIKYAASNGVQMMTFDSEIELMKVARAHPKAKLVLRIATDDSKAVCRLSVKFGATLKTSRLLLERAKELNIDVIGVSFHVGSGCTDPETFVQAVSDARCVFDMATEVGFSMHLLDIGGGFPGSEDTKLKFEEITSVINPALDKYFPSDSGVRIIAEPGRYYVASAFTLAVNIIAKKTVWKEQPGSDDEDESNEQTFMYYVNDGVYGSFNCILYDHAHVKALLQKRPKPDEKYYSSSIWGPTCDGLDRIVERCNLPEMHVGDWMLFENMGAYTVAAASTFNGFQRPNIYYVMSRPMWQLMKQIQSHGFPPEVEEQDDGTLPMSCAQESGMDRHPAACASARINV
How it was run: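 CD-1 female mice, shaved skin, initiated once with 51.2 μg DMBA in 0.2 mL acetone. From two weeks later, TPA 2 nmol in acetone twice weekly to the same area for 12–15 weeks. Tumors per mouse counted at the end, 10–15 mice per group. Group averages are expressed as a percentage of controls and averaged across experiments.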

[2] = biological target: T1, Ornithine decarboxylase (Mus musculus); assay: In vivo inhibition of ornithine de-carboxylase (ODC) activity induced by 12-0-tetradecanoylphorbol 13-acetate (TPA) in mouse skin; assay type: functional, organism-based
How it was run: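 Mouse-skin assay of TPA induction of ornithine decarboxylase, after Verma et al. Retinoid-treated groups are compared with TPA-induced controls. ODC activity is expressed as a percentage of control-group activity and averaged over the stated number of tests.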

SMILES | Control [1] | Average [2]
C#CCC1CC(C)(C)C(/C=C/C(C)=C/C=C/C(C)=C/C(=O)OC)=C(C)C1=O (stereo unspecified) | 40% | 34%
COC(=O)/C=C(C)/C=C/C=C(C)/C=C/C1=C(C)C(=O)C(Cc2ccccc2)CC1(C)C (stereo unspecified) | 78% | 56%
CC1=C(/C=C/C(C)=C/C=C/C(C)=C/C(=O)O)C(C)(C)CCC1=O (stereo in doubt; 3a) | 39% | 17%
CC1=C(/C=C/C(C)=C/C=C/C(C)=C/C(=O)O)C(C)(C)CC(C)(C)C1=O | 25% | 26%
CCC1CC(C)(C)C(/C=C/C(C)=C/C=C/C(C)=C/C(=O)O)=C(C)C1=O (stereo unspecified) | 57% | 40%
COC(=O)/C=C(C)/C=C/C=C(C)/C=C/C1=C(C)C(=O)CCC1(C)C | 25% | 18%
CC1=C(/C=C/C(C)=C/C=C/C(C)=C/C(=O)O)C(C)(C)CC(C)C1=O (stereo unspecified) | 29% | 26%
CCC1CC(C)(C)C(/C=C/C(C)=C/C=C/C(C)=C/C(=O)OC)=C(C)C1=O (stereo unspecified) | 68% | 31%
COC(=O)/C=C(C)/C=C/C=C(C)/C=C/C1=C(C)C(=O)C(C/C=C/c2ccccc2)CC1(C)C (stereo unspecified) | 20% | 31%
COC(=O)/C=C(C)/C=C/C=C(C)/C=C/C1=C(C)C(=O)C(C)(C)CC1(C)C | 22% | 22%
C=CCC1CC(C)(C)C(/C=C/C(C)=C/C=C/C(C)=C/C(=O)O)=C(C)C1=O (stereo unspecified) | 47% | 68%
C#CCC1CC(C)(C)C(/C=C/C(C)=C/C=C/C(C)=C/C(=O)O)=C(C)C1=O (stereo unspecified) | 64% | 47%
CC1=C(/C=C/C(C)=C/C=C/C(C)=C/C(=O)O)C(C)(C)CC(Cc2ccccc2)C1=O (stereo unspecified) | 38% | 34%
C=CCC1CC(C)(C)C(/C=C/C(C)=C/C=C/C(C)=C/C(=O)OC)=C(C)C1=O (stereo unspecified) | 42% | 56%
CC1=C(/C=C/C(C)=C/C=C/C(C)=C/C(=O)O)C(C)(C)CCC1 | 16% | 8%
CC1=C(/C=C/C(C)=C/C=C/C(C)=C/C(=O)O)C(C)(C)CC(C/C=C/c2ccccc2)C1=O (stereo unspecified) | 39% | 23%
COC(=O)/C=C(C)/C=C/C=C(C)/C=C/C1=C(C)C(=O)C(C)CC1(C)C (stereo unspecified) | 27% | 28%
CC1=C(/C=C/C(C)=C/C=C/C(C)=C/C(=O)Nc2ccc(O)cc2)C(C)(C)CCC1 | 89% | 60%
